The results in this text go back to ChEMBL document CHEMBL1649163, “Surfactants, aromatic and isoprenoid compounds, and fatty acid biosynthesis inhibitors suppress Staphylococcus aureus production of toxic shock syndrome toxin 1” (2009).

Common to all, as to type: functional
Test [1] deals with Staphylococcus aureus. Kind of test: microbe, parasite or virus in culture. To be noted: 24 h.
Test [2] relates to Staphylococcus aureus. Kind of test: microbe, parasite or virus in culture. To be noted: 24 h. This is another data set of the same source.
Test [3] has as its system Staphylococcus aureus. Kind of test: Effect on growth in Staphylococcus aureus MN8 at 10.00 mM after 24 hrs (reference value: 100%). A digest of the protocol: (§1)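 Test-tube growth assay: 10 ml growth medium (brain heart infusion with 10% fetal bovine serum, MgCl2, L-glutamine) inoculated to 5 × 10^6 CFU/ml from a 24 h 37°C preculture. Compound diluted in medium, or dissolved in methanol with methanol-matched controls. After 24 h at 37°C with 5% CO2, OD600 and viable counts read. Growth given as % of CFU/ml of untreated controls in the same experiment.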

Test [4] concerns Staphylococcus aureus. Kind of test: Effect on growth in Staphylococcus aureus MN8 at 5.00 mM after 24 hrs (reference value: 100%). A digest of the protocol:
as §1

Test [5] deals with Staphylococcus aureus. Kind of test: Effect on growth in Staphylococcus aureus MN8 at 2.50 mM after 24 hrs (reference value: 100%). A digest of the protocol: as §1
The test system of test [6] is Staphylococcus aureus. Kind of test: microbe, parasite or virus in culture. To be noted: 24 h. The source holds these as a separate data set.
The test system of test [7] is Staphylococcus aureus. Kind of test: microbe, parasite or virus in culture. The following applies: 24 h. The source holds these as a separate data set.
Test [8] relates to Staphylococcus aureus. Kind of test: Effect on growth in Staphylococcus aureus MN8 at 9.0 mM after 24 hrs (reference value: 100%). The essentials: as §1
Test [9] relates to Staphylococcus aureus. Kind of test: Effect on growth in Staphylococcus aureus MN8 at 2.00 mM after 24 hrs (reference value: 100%). A digest of the protocol: as §1
For test [10], the system named is Staphylococcus aureus. Kind of test: microbe, parasite or virus in culture. The following applies: 24 h. The source holds these as a separate data set.
Test [11] deals with Staphylococcus aureus. Kind of test: microbe, parasite or virus in culture. To be noted: 24 h. The source holds these as a separate data set.
In test [12] the test system is Staphylococcus aureus. Kind of test: Effect on growth in Staphylococcus aureus MN8 at 1.00 mM after 24 hrs (reference value: 100%). The essentials:
as §1

In test [13] the test system is Staphylococcus aureus. Kind of test: microbe, parasite or virus in culture. To be noted: 24 h. The source holds these as a separate data set.
In test [14] the test system is Staphylococcus aureus. Kind of test: Effect on growth in Staphylococcus aureus MN8 at 10.7 mM after 24 hrs (reference value: 100%). A digest of the protocol:
as §1

Test [15] deals with Staphylococcus aureus.
For test [16], the system named is Staphylococcus aureus. This is another data set of the same source.
Test [17] concerns Staphylococcus aureus. Kind of test: Effect on growth in Staphylococcus aureus MN8 at 0.50 % after 24 hrs (reference value: 100%). The essentials:
as §1

Test [18] deals with Staphylococcus aureus. Kind of test: Effect on growth in Staphylococcus aureus MN8 at 0.10 % after 24 hrs (reference value: 100%). A digest of the protocol: as §1
For test [19], the system named is Staphylococcus aureus. This is another data set of the same source.
Test [20] has as its system Staphylococcus aureus. Kind of test: Effect on growth in Staphylococcus aureus MN8 at 0.20 % after 24 hrs (reference value: 100%). The essentials: as §1
For test [21], the system named is Staphylococcus aureus. Kind of test: Effect on growth in Staphylococcus aureus MN8 at 0.75 mM after 24 hrs (reference value: 100%). The essentials: as §1
The subject of test [22] is Staphylococcus aureus. Kind of test: Effect on growth in Staphylococcus aureus MN8 at 3.75 mM after 24 hrs (reference value: 100%). A digest of the protocol:
as §1

Test [23] deals with Staphylococcus aureus. Kind of test: microbe, parasite or virus in culture. To be noted: 24 h. The source holds these as a separate data set.
Test [24] has as its system Staphylococcus aureus. Kind of test: microbe, parasite or virus in culture. The following applies: 24 h. The source holds these as a separate data set.
Test [25] concerns Staphylococcus aureus. Kind of test: microbe, parasite or virus in culture. To be noted: 24 h. The source holds these as a separate data set.
Test [26] relates to Staphylococcus aureus. Kind of test: Effect on growth in Staphylococcus aureus MN8 at 120.00 mM after 24 hrs (reference value: 100%). A digest of the protocol:
as §1

Test [27] concerns Staphylococcus aureus. Kind of test: Effect on growth in Staphylococcus aureus MN8 at 80.00 mM after 24 hrs (reference value: 100%). The essentials: as §1
In test [28] the test system is Staphylococcus aureus. Kind of test: microbe, parasite or virus in culture. The following applies: 24 h. This is another data set of the same source.
The test system of test [29] is Staphylococcus aureus. Kind of test: Effect on growth in Staphylococcus aureus MN8 at 9.8 mM after 24 hrs (reference value: 100%). The essentials:
as §1

In general, inhibition refers to the drop in the measured response relative to a control, in per cent. Higher therefore signals a response far below the control. In turn, `CCCCCCCCCCCCCCOCCOCCOCCOC(=O)CCCCCCCCCCCCC` registered an inhibition at 5000 µM in test [1] of 47.4%. The same molecule returned an inhibition at 2500 µM in [2] of 64.9%. Besides, the Activity is on record as 143.3% in test [3], 108% in test [4] and 106.6% in test [5]. In test [6], this molecule gave an inhibition at 10000 µM of 22.2%.
Molecule `CCCCCCCCCCCCOCCOCCOCCO` had an inhibition at 9000 µM in [7] of 1%. The Activity in test [8] is reported as 7.3%.
Turning to `Oc1ccc(Cc2ccccc2)cc1`, the values for the Activity in test [9] and in test [12] were 37.1% and 70.2%, respectively. This molecule also registered an inhibition at 2000 µM in test [10] of 77.2%. Besides, in [11], the inhibition at 1000 µM is 91%.
In the case of `CCCCCCCCCCCC(=O)OCC(O)CO` (racemic) [GLYCEROL MONOLAURATE], 10700 µM produced 5.2% inhibition in test [13]. The Activity in test [14] was 36.3%.
Regarding `CC(=O)Nc1ccc(O)cc1` [ACETAMINOPHEN], the “inhibition (INH)” value was 56.3% in test [15] and 10.8% in test [16]. For the same molecule, the Activity was found to be 13.2% in [17] and 44.2% in test [18].
Taken in the same sequence, the figures for `CC(=O)N[C@@H](Cc1ccc(O)cc1)C(=O)O` [ACETYL TYROSINE] were 71.5%, 47.1%, 19.9% and 47.5%.
With `Nc1ccc(C(=O)O)cc1` [AMINOBENZOIC ACID], in test [19], the “inhibition (INH)” value came to 8.6%. The Activity in test [20] turned out to be 11.8%.
As to `OCc1ccccc1` [BENZYL ALCOHOL], the “inhibition (INH)” value in test [15] was 43.5%; in test [16], 13.8%. For the same molecule, the figures for the Activity in [17] and in test [18] were 8.9% and 49.7%, respectively.
Consider `CC(=O)/C=C/C1=C(C)CCCC1(C)C` [BETA-IONONE], for which the results for the Activity in test [21] and in [22] were 27.1% and 1%, respectively. This molecule also had an inhibition at 750 µM in test [23] of 10%.
As for `C/C=C/C/C=C/CCC(=O)[C@H]1O[C@H]1C(N)=O` [CERULENIN], at 120000 µM the inhibition in test [24] was 10.7%. In addition, in test [25], testing at 80000 µM gave an inhibition of 8.4%. The values for the Activity in [26] and in [27] were 50% and 235.1%, respectively.
Regarding `CCCCCCCCCCCC(=O)NCCOC(=O)C(CC(=O)[O-])S(=O)(=O)[O-].[Na+].[Na+]` (stereo not drawn) [DISODIUM LAURAMIDO MEA], the inhibition at 10700 µM in [13] was 0.4%. The molecule also registered an Activity in [14] of 29.4%.
Consider `CCCCCCCCCCCCOCCOCCOCCOC(=O)CC(C(=O)[O-])S(=O)(=O)[O-].[Na+].[Na+]` (stereo not drawn) [DISODIUM LAURETH SULFOSUCCCINATE], for which at 9800 µM the inhibition in test [28] was 0.6%. This molecule came in with an Activity in test [29] of 10.3%.
For the molecule `CCCCCCCCCCCC1=NCC[N+]1(CCOCC(=O)[O-])CC(=O)[O-].[Na+].[Na+].[OH-]` (stereo not drawn) [DISODIUM LAUROAMPHODIACETATE], the inhibition at 10700 µM in test [13] is 1%. Further, in test [14], the Activity came out at 11.3%.
With `O=C(O)c1cc(O)c(O)c(O)c1` [GALLIC ACID], the figures for the “inhibition (INH)” value in test [15] and in test [16] were 41.4% and 8.7%, respectively. Besides, the Activity in [17] stood at 2.6%; in test [18], 45%.
On to `CC(C)=CCC/C(C)=C/CO` [GERANIOL], for which the Activity turned out to be 19.3% in [21] and 3.9% in [22]. In [23], this molecule displayed an inhibition at 750 µM of 0.7%.
